Calls of active or inactive are those of the source. The calls are words filed in the database; no cut-off is given here.
Tests used:
Format in all cases: functional
Rattus norvegicus [1] = experiment: Antiallergic activity in iv dosed ovalbumin-sensitized CFHB rat assessed as inhibition of passive cutaneous anaphylaxis after 30 mins by Evans blue staining; conditions: 0.5 h
Method in brief: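 Rats passively sensitized with 0.1 mL of 1:25 donor anti-ovalbumen serum (IgE plus IgG) at four dorsal sites, then challenged iv 72 h later with ovalbumen 1 mg plus 1% Evans blue (0.5 mL). Compound in Tris buffer/saline given iv 30 s before challenge at ≥3 doses, ≥7 rats per group. Blue spots scored 0–4 at 30 min. ED50 read from the dose–response curve of % inhibition versus controls.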

Rattus norvegicus [2] = experiment: Antiallergic activity in po dosed ovalbumin-sensitized CFHB rat assessed as inhibition of passive cutaneous anaphylaxis after 30 mins by Evans blue staining
Rattus norvegicus [3] = experiment: Antiallergic activity in ovalbumin-sensitized CFHB rat assessed as inhibition of passive cutaneous anaphylaxis at 10 mg/kg, iv after 30 mins by Evans blue staining
Method in brief: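 Sensitized with diluted (1:25) donor serum at four back sites. Challenge came 72 h later, iv, with ovalbumen 1 mg and 1% Evans blue 0.5 mL. Compound dissolved in Tris buffer, diluted in saline, and injected iv 30 s pre-challenge. Groups had at least seven rats, with matched controls. Skin spots were scored 0–4 for severity and area after 30 min. % inhibition came from the test versus control score difference.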

Structure (SMILES) | ED50 (Rattus norvegicus [1]) [mg/kg] | ED50 (Rattus norvegicus [2]; 0.5 h) [mg/kg] | other results
CS(=O)(=NC(=O)c1ccccc1)c1ccc2oc3ccc(C(=O)O)cc3c(=O)c2c1 (stereo not drawn) | 0.68 |  | 
CS(=N)(=O)c1ccc2oc3ccc(C(=O)O)cc3c(=O)c2c1 (stereo not drawn) | 0.033 | 2.72 | 
CC(=O)N=S(C)(=O)c1ccc2oc3ccc(C(=O)O)cc3c(=O)c2c1 (stereo not drawn) | 0.065 |  | 
CS(=O)(=NC(N)=O)c1ccc2oc3ccc(C(=O)O)cc3c(=O)c2c1 (stereo not drawn) | 0.11 | 8.6 | 
CCOC(=O)N=S(C)(=O)c1ccc2oc3ccc(C(=O)O)cc3c(=O)c2c1 (stereo not drawn) |  |  | inhibition in vivo at 10 mg/kg (Rattus norvegicus [3]; 0.5 h): 89%
Cc1ccc(S(=O)(=O)N=S(C)(=O)c2ccc3oc4ccc(C(=O)O)cc4c(=O)c3c2)cc1 (stereo not drawn) | 3.93 |  | 
CCOC(=O)C1=CN=S(=O)(c2ccc3oc4ccc(C(=O)O)cc4c(=O)c3c2)C=C1O (stereo not drawn) |  |  | inhibition (Rattus norvegicus [3]): inactive
CCCCCOc1cc(S(C)(=N)=O)cc2c(=O)c3cc(C(=O)O)ccc3oc12 (stereo not drawn) | 0.005 | 1.62 | 
CCCCCCc1cc(S(C)(=N)=O)cc2c(=O)c3cc(C(=O)O)ccc3oc12 (stereo not drawn) [SUDEXANOX] | 0.005 | 0.19 | 
O=C([O-])c1cc(=O)c2c(OCC(O)COc3cccc4oc(C(=O)[O-])cc(=O)c34)cccc2o1.[Na+].[Na+] [CROMOLYN SODIUM] | 1.21 |  | ED50 (Rattus norvegicus [2]): inactive
Cc1ccc(S(=O)(=O)/N=S(\C)c2ccc3oc4ccc(C(=O)O)cc4c(=O)c3c2)cc1 (stereo not drawn) | 0.43 |  | 
CCCCCCc1cc(S(C)(=O)=NC(N)=O)cc2c(=O)c3cc(C(=O)O)ccc3oc12 (stereo not drawn) | 0.009 |  | 
CS(=N)(=O)c1ccc2oc3ccccc3c(=O)c2c1 (stereo not drawn) |  |  | inhibition (Rattus norvegicus [3]): inactive
